Several values for one entry are separate records, joined by “and”; a condition that tells them apart may be missing. Identical values can stand only once.
Key:
HepG2 [1] = test: Cytostatic concentration required to inhibit Hep G2 cell proliferation; format: functional; conditions: Homo sapiens
[2] = system: Human immunodeficiency virus 1; test: Effective concentration against human immunodeficiency virus type 1 in CEM cells; format: functional, organism-based; conditions: Human immunodeficiency virus 1, CCRF-CEM
Method in brief: (§1)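 HIV-1- and HIV-2-induced cytopathicity in CEM cell cultures, scored at day 4 by microscopic examination of virus-induced giant cell formation; EC50 = concentration inhibiting cytopathicity by 50%.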

[3] = system: Human immunodeficiency virus 1; test: Effective concentration against human immunodeficiency virus type 1 in MT-4 cells; format: functional, organism-based, MT4
[4] = system: Human immunodeficiency virus 2; test: Effective concentration against human immunodeficiency virus type 2 in CEM cells; format: functional, organism-based; conditions: Human immunodeficiency virus 2, CCRF-CEM; method in brief: as §1
[5] = system: Human immunodeficiency virus 2; test: Effective concentration against human immunodeficiency virus type 2 in MT-4 cells; format: functional, organism-based; conditions: Human immunodeficiency virus 2, MT4
CCRF-CEM = test: Cytostatic concentration required to inhibit CEM cell proliferation; format: functional; conditions: Homo sapiens
MT4 = test: Cytostatic concentration required to inhibit MT-4 cell proliferation; format: functional, Homo sapiens
Hepatitis B virus [6] = test: Effective concentration against HBV in Hep G2.2.15 cells; format: functional, organism-based, HepG2 2.2.15
Method in brief: (§2)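 Anti-HBV activity assayed in HepG2 2.2.15 human hepatoma cells, which constitutively produce HBV; EC50 = 50% effective concentration.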

[7] = Apparent half life value in monkey after oral dosage; format: ADME, organism-based; conditions: cercopithecidae, in vivo, read-out: T1/2 app (converted)
Method in brief: (§3)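 Female cynomolgus monkeys (three, 2.0-3.2 kg) received the succinate salt at 11.5 mg/kg (17.3 µmol/kg), 2.3 mg/mL in 10% DMSO/90% saline, 5 mL/kg, iv on day 1 and orally on day 8 (1-week washout); fasted overnight to ~4 h postdose. Serial plasma to 24 h, acetonitrile deproteination, LC/MS/MS of prodrug, alaninyl-ABC-MP, ABC-MP, ABC, CBV; noncompartmental analysis.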

[8] = Time of maximum concentration was observed in monkey after oral dosage; format: ADME, organism-based; conditions: cercopithecidae, in vivo; method in brief: as §3
[9] = Area under the plasma concentration-time curve in monkey after peroral dosage; format: ADME; conditions: cercopithecidae, po; method in brief: as §3
[10] = Area under the plasma concentration-time curve in monkey after intravenous dosage; format: ADME; conditions: cercopithecidae; method in brief: as §3
[11] = Terminal elimination half-life in monkey after intravenous dosage; NA = not applicable; format: ADME, organism-based; conditions: cercopithecidae, in vivo; method in brief: as §3
HepG2 [12] = test: Cytostatic concentration required to inhibit Hep G2.2.15 cell proliferation; format: functional, Homo sapiens
Method in brief: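 Growth inhibition of HepG2 2.2.15 human hepatoma cells (constitutively HBV-producing) measured; CC50 = 50% cytostatic concentration.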

C3H/3T3 = test: Cytostatic concentration required to inhibit C3H/3T3 cell proliferation; format: functional; conditions: Mus musculus
[13] = system: Human immunodeficiency virus 1; test: Effective concentration against human immunodeficiency virus type 1 in PBL cells; format: functional, organism-based; conditions: Human immunodeficiency virus 1, PBL
[14] = system: Moloney murine sarcoma virus; test: Effective concentration against murine moloney sarcoma virus in C3H/3T3 cells; format: functional, organism-based
[15] = system: Human immunodeficiency virus 2; test: Effective concentration against human immunodeficiency virus type 2 (ROD) in CEM cells; format: functional, organism-based; conditions: Human immunodeficiency virus 2, CCRF-CEM; method in brief: as §1
Human alphaherpesvirus 1 [16] = test: Effective concentration against thymidine kinase competent herpes simplex virus (HSV-1) in […]; format: functional, organism-based
Method in brief: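 Confluent HEL cell cultures inoculated with 100 CCID50 of HSV-1 (KOS), HSV-2 (G) or HSV-1 TK- (B2006, VMW-1837); after 1 h adsorption, residual virus removed and cells incubated with varying compound concentrations; cytopathicity recorded once complete in virus controls; EC50 = concentration inhibiting HSV-induced cytopathicity by 50%.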

[17] = system: Human immunodeficiency virus 1; test: Ratio of CC50 to that of EC50 against human immunodeficiency virus type 1 in CEM cells; format: functional, CCRF-CEM
[18] = system: Human immunodeficiency virus 2; test: Ratio of CC50 to that of EC50 against human immunodeficiency virus type 2 in CEM cells; format: functional, CCRF-CEM
HEL = test: Cytostatic concentration required to inhibit HEL cell proliferation; format: functional; conditions: Homo sapiens
Method in brief: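 HEL cell proliferation measured in presence of compound; CC50 = 50% cytostatic concentration inhibiting HEL cell proliferation by 50%.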

Hepatitis B virus [19] = test: Effective concentration againstHBV in Hep G2.2.15 cells; format: functional, organism-based, HepG2 2.2.15; method in brief: as §2
Human alphaherpesvirus 2 = test: Effective concentration against thymidine kinase competent herpes simplex virus (HSV-2) in […]
Human alphaherpesvirus 1 [20] = test: Effective concentration against thymidine kinase deficient herpes simplex virus (HSV-1) in B2006 strain; conditions: Human alphaherpesvirus 1, B2006
Human alphaherpesvirus 1 [21] = test: Effective concentration against thymidine kinase deficient herpes simplex virus (HSV-1) in VMW-1837 strain; conditions: Human alphaherpesvirus 1, VMW-1837
[22] = Human immunodeficiency virus 1, MT4
[23] = Hepatitis B virus, HepG2 2.2.15

Row | Structure (SMILES) | CC50 (HepG2 [1]) | EC50 [2] | EC50 [3, 22] | EC50 [4] | EC50 [5] | CC50 (CCRF-CEM) | CC50 (MT4; Homo sapiens, MT4) | EC50 (Hepatitis B virus [6]; [23]) | CC50 (HepG2 [12]) | EC50 ([3]; mt4) | CC50 (MT4) | also measured
1 | CC(C)OC(=O)[C@@H](C)NP(=O)(OC[C@@H]1C=C[C@H](n2cnc3c(NC4CC4)nc(N)nc32)C1)Oc1ccccc1 (stereo partly specified) | 17 µM | 0.05 µM | 0.2 µM | 0.05 µM | 0.26 µM | 13 µM | 4.6 µM | 0.55 µM |  |  |  | 
2 | COC(=O)CNP(=O)(OC[C@@H]1C=C[C@H](n2cnc3c(NC4CC4)nc(N)nc32)C1)Oc1ccccc1 (stereo partly specified) | 58 µM | 1.8 µM | 7.2 µM | 2 µM | 5.4 µM | > 56 µM | 8.5 µM | 1 µM |  |  |  | 
3 | C[C@@H](NP(=O)(OC[C@@H]1C=C[C@H](n2cnc3c(NC4CC4)nc(N)nc32)C1)Oc1ccccc1)C(=O)OC(C)(C)C (stereo partly specified) | 11 µM | 3.7 µM | 6.6 µM | 6 µM | 3.4 µM | 8.6 µM | 2.1 µM | 5 µM |  |  |  | 
4 | COC(=O)C(C)(C)NP(=O)(OC[C@@H]1C=C[C@H](n2cnc3c(NC4CC4)nc(N)nc32)C1)Oc1ccccc1 (stereo partly specified) | 5.5 µM | 0.067 µM | 0.14 µM | 0.064 µM | 0.11 µM | > 130 µM | 8.1 µM | 0.019 µM |  |  |  | 
5 | COC(=O)[C@H](C)NP(=O)(OC[C@@H]1C=C[C@H](n2cnc3c(NC4CC4)nc(N)nc32)C1)Oc1ccccc1 (stereo partly specified) | 52 µM | 1.4 µM | 3.4 µM | 4.5 µM | 4.1 µM | 46 µM | 4.5 µM | 1.3 µM |  |  |  | 
6 | C[C@@H](NP(=O)(O)OC[C@@H]1C=C[C@H](n2cnc3c(NC4CC4)nc(N)nc32)C1)C(=O)O | 11 µM | 1.2 µM | 6.6 µM |  | 3.4 µM | 8.6 µM | 2.1 µM | 5 µM |  |  |  | half-life [7]: 0.8 h; Tmax [8]: 1.3 h; AUC [9]: 2.6 µM·h; AUC [10]: 9.2 µM·h; T1/2 [11]: Not Active
7 | COC(=O)[C@@H](C)NP(=O)(OC[C@@H]1C=C[C@H](n2cnc3c(NC4CC4)nc(N)nc32)C1)Oc1ccccc1 (stereo in doubt; 3b) |  |  |  |  |  |  |  |  | 35 µM | 0.11 µM | 4 µM | EC50 (Hepatitis B virus [6]; hepg2 2.2.15): 1.5 µM
8 | CCOC(=O)[C@@H](C)NP(=O)(OC[C@@H]1C=C[C@H](n2cnc3c(NC4CC4)nc(N)nc32)C1)Oc1ccccc1 (stereo in doubt; 6) | 18 µM | 0.07 µM |  | 0.061 µM | 0.21 µM | 12 µM |  | 0.35 µM |  | 0.2 µM | 8.6 µM | 
9 | CCOC(=O)[C@@H](C)NP(=O)(OC[C@@H]1C=C[C@H](n2cnc3c(NC4CC4)nc(N)nc32)C1)Oc1ccccc1 (stereo in doubt; 6a,b) |  |  |  |  |  |  |  |  | 18 µM | 0.0155 µM | 4.6 µM | 
10 | CCOC(=O)[C@@H](C)NP(=O)(OC[C@@H]1C=C[C@H](n2cnc3c(NC4CC4)nc(N)nc32)C1)Oc1ccccc1 (stereo in doubt; 6a) |  |  |  |  |  |  |  |  | 7.5 µM | 0.0155 µM | 0.95 µM | EC50 (Hepatitis B virus [6]; hepg2 2.2.15): 0.2 µM
11 | COC(=O)[C@@H](C)NP(=O)(OC[C@@H]1C=C[C@H](n2cnc3c(O)nc(N)nc32)C1)Oc1ccccc1 (stereo partly specified) |  | 1.3 µM |  |  |  | 78 µM |  |  |  |  |  | CC50 (C3H/3T3): > 20 µM; CC50 (HepG2 [12]; Homo sapiens, HepG2): 200 µM; EC50 [13]: 0.2 µM; EC50 [14]: 8.8 µM; EC50 [15]: 3 µM; EC50 (Human alphaherpesvirus 1 [16]): 480 µM; SI [17]: 41; SI [18]: 26; CC50 (HEL): 160 µM; EC50 (Hepatitis B virus [19]; [23]): 0.51 µM; EC50 (Human alphaherpesvirus 2): 480 µM; EC50 (Human alphaherpesvirus 1 [20]): > 800 µM; EC50 (Human alphaherpesvirus 1 [21]): 480 µM
12 | COC(=O)[C@@H](C)NP(=O)(OC[C@@H]1C=C[C@H](n2cnc3c(NC4CC4)nc(N)nc32)C1)Oc1ccccc1 (stereo in doubt; 3a) |  |  |  |  |  |  |  |  | 10 µM | 0.027 µM | 1 µM | EC50 (Hepatitis B virus [19]; hepg2 2.2.15): 0.4 µM
13 | CCOC(=O)[C@@H](C)NP(=O)(OC[C@@H]1C=C[C@H](n2cnc3c(NC4CC4)nc(N)nc32)C1)Oc1ccccc1 (stereo in doubt; 6b) |  |  |  |  |  |  |  |  | 35 µM | 0.14 µM | 5 µM | EC50 (Hepatitis B virus [6]; hepg2 2.2.15): 0.27 µM
14 | Nc1nc2c(ncn2[C@H]2C=C[C@@H](CO)C2)c(=O)[nH]1 [CARBOVIR] | 150 µM | 2 µM |  | 2.3 µM |  | 160 µM |  | 10.5 µM |  |  |  | CC50 (C3H/3T3): > 20 µM; CC50 (HepG2 [12]; Homo sapiens, HepG2): 150 µM; half-life [7]: 6 h; EC50 [13]: 0.03 µM; EC50 [14]: 6 µM; EC50 [15]: 2.3 µM; EC50 (Human alphaherpesvirus 1 [16]): 5 µM; SI [18]: 68; CC50 (HEL): 15 µM; EC50 (Hepatitis B virus [19]; [23]): 10 µM; Tmax [8]: 4.7 h; AUC [9]: 0.4 µM·h; AUC [10]: 0.7 µM·h; T1/2 [11]: Not Active; EC50 (Human alphaherpesvirus 2): 8 µM; EC50 (Human alphaherpesvirus 1 [20]): 50 µM; EC50 (Human alphaherpesvirus 1 [21]): 13 µM
15 | COC(=O)[C@@H](C)NP(=O)(OC[C@@H]1C=C[C@H](n2cnc3c(NC4CC4)nc(N)nc32)C1)Oc1ccccc1 (stereo in doubt; 3a,b) | 17 µM | 0.05 µM |  | 0.05 µM | 0.26 µM | 13 µM |  |  | 17 µM | 0.2 µM and 0.037 µM | 4.3 µM and 4.6 µM | EC50 (Hepatitis B virus [19]; [23]): 0.55 µM; EC50 (Hepatitis B virus [6]; hepg2 2.2.15): 0.55 µM

Reference: ChEMBL document CHEMBL1139507, “Application of phosphoramidate pronucleotide technology to abacavir leads to a significant enhancement of antiviral potency” (J Med Chem, 2005)
